pEC50: −log10 of the molar value.
Experiments:
[1] = molecular target: Metabotropic glutamate receptor 5 (Rattus norvegicus) (UniProt P31424); experiment: Fold potentiation towards rat metabotropic glutamate receptor 5; type: functional
Method in brief: (§1)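 FLIPR calcium assay in CHO cells transfected with human or rat mGluR5. Compound added with a low glutamate concentration (300 nM), measuring increase in response; compound alone (up to 100 µM) checked for agonist activity.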

[2] = molecular target: Metabotropic glutamate receptor 5 (Rattus norvegicus, UniProt P31424); experiment: Effective concentration against metabotropic glutamate receptor 5 of rat; method in brief: as §1
[3] = molecular target: T1, Metabotropic glutamate receptor 5 (Homo sapiens, UniProt P41594); experiment: Effective concentration against metabotropic glutamate receptor 5 of human transfected into CHO cells; type: cell-based; method in brief: as §1
Target sequence in this assay (P41594 whole entry): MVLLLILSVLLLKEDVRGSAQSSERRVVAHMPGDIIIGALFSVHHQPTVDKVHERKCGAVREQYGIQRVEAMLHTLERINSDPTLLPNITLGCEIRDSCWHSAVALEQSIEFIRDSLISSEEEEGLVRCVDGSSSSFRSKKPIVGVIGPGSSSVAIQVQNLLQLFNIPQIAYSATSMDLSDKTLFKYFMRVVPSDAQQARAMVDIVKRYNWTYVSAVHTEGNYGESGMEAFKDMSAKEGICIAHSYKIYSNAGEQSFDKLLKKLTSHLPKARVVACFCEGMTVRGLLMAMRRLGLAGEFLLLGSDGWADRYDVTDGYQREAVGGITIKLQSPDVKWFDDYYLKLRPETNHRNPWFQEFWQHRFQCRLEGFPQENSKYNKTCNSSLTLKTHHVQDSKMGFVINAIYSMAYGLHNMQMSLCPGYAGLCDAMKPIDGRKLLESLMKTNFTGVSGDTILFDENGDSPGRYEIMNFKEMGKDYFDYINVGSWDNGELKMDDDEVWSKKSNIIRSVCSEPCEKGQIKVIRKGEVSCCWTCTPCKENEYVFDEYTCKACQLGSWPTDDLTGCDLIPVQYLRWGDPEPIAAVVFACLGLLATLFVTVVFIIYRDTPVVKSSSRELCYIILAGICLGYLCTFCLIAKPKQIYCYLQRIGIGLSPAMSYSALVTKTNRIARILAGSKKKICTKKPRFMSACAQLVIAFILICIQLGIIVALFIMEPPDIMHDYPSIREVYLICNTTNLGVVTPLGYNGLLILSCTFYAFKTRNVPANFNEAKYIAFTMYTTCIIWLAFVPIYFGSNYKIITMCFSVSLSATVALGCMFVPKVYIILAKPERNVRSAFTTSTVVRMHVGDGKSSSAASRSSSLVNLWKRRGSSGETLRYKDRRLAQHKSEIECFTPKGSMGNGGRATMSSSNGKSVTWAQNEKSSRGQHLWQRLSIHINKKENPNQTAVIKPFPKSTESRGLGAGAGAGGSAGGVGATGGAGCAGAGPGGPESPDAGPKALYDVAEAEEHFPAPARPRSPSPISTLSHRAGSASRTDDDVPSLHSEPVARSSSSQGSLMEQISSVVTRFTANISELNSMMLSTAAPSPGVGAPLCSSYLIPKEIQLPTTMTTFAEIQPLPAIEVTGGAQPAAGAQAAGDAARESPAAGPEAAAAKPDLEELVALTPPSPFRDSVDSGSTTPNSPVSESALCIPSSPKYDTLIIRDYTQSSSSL

[4] = molecular target: T1, Metabotropic glutamate receptor 5; experiment: Fold potentiation in CHO cells overexpressing human metabotropic glutamate receptor 5; type: functional, cell-based; method in brief: as §1
Target sequence in this assay (P41594 21-1212 limits assumed): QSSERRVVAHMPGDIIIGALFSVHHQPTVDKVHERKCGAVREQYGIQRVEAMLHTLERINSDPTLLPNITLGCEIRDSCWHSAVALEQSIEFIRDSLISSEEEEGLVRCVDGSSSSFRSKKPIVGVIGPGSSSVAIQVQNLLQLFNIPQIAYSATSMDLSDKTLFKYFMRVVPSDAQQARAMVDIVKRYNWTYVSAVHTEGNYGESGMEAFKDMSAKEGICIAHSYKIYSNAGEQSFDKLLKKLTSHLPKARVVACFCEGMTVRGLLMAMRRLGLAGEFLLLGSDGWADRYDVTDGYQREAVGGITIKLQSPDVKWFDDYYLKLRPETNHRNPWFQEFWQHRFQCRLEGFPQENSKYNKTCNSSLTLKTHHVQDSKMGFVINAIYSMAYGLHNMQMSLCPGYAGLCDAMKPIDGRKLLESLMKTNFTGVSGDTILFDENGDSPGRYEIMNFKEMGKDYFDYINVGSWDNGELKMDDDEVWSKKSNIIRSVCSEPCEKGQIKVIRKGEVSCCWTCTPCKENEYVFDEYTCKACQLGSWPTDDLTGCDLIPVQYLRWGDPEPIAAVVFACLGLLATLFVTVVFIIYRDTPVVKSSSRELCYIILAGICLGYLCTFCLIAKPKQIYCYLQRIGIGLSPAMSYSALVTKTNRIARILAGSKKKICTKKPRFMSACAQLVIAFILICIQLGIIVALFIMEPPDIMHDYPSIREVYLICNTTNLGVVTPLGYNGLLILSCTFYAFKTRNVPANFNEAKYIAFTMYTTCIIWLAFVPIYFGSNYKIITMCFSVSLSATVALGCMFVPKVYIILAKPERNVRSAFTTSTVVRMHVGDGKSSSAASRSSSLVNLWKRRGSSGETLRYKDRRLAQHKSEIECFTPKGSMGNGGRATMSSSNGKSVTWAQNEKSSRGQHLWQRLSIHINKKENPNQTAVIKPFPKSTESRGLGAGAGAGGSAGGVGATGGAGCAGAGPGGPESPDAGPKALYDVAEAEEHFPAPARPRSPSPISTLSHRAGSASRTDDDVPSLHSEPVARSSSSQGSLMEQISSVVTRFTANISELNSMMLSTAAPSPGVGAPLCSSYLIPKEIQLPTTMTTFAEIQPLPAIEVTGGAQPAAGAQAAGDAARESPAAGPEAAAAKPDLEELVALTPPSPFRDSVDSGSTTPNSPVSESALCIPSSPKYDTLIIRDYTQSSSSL

Chain of Metabotropic glutamate receptor 5 (Rattus norvegicus) (P31424 21-1203 limits assumed): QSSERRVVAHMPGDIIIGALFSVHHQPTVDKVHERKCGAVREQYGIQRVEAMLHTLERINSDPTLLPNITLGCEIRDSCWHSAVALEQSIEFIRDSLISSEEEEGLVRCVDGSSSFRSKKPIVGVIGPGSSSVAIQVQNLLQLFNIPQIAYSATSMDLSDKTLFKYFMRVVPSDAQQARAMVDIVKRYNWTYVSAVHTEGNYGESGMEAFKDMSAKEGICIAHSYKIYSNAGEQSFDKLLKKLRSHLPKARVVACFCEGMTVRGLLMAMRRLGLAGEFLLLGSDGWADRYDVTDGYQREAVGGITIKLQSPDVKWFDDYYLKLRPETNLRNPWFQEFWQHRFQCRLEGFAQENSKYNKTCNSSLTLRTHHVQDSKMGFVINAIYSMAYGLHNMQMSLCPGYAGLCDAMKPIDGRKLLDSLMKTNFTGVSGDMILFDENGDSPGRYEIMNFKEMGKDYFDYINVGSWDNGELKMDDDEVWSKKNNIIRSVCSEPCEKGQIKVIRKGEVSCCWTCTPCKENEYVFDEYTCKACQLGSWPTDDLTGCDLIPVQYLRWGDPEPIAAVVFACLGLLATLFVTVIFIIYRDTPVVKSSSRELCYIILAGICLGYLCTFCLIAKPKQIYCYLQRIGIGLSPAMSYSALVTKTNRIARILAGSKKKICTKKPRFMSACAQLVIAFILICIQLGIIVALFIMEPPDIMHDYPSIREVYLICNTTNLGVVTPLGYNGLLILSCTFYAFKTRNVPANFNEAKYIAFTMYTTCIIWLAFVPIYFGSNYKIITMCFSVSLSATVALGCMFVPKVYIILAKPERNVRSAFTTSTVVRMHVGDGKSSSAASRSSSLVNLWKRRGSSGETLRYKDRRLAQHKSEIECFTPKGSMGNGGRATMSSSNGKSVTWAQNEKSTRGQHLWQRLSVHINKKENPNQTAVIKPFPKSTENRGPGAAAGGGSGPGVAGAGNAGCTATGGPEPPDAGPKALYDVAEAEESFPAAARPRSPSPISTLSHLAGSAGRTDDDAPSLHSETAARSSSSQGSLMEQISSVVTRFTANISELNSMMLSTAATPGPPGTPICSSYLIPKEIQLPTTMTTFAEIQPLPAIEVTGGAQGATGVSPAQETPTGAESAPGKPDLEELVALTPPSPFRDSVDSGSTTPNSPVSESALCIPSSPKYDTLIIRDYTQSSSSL
Chain of Metabotropic glutamate receptor 5 (Rattus norvegicus, UniProt P31424) (P31424 whole entry): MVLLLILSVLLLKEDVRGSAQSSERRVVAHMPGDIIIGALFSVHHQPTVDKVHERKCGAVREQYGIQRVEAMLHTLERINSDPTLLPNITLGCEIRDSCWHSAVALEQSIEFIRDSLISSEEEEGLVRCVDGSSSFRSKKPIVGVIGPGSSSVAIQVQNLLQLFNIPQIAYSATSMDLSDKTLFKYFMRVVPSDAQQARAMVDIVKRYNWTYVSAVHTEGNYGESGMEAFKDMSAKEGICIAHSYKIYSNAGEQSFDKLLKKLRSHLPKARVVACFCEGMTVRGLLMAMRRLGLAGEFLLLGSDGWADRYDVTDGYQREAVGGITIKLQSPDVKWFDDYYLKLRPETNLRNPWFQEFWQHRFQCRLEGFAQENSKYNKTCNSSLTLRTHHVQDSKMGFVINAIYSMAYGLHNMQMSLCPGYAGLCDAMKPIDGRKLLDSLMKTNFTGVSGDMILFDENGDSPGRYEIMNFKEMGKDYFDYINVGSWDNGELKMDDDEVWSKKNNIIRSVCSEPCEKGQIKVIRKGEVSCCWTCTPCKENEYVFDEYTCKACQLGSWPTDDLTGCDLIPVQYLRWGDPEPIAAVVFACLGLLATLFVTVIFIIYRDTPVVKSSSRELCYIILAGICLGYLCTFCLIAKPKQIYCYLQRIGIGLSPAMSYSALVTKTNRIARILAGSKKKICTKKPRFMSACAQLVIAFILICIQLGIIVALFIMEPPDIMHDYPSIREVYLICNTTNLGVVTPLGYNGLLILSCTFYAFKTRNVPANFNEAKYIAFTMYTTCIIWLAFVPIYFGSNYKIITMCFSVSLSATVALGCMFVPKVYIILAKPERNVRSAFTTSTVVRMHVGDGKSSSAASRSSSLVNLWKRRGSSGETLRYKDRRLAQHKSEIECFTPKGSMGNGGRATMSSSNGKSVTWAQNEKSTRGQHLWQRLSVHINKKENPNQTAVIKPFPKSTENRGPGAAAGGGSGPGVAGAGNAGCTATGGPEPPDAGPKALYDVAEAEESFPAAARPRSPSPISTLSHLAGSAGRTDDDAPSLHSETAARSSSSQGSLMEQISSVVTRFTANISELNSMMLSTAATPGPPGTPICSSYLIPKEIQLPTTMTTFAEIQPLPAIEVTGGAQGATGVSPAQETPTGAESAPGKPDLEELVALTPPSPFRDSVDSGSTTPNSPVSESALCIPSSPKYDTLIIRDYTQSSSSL

| Structure (SMILES) | Potentiation [1] | pEC50 [2] | pEC50 [3] | Potentiation [4] |
| --- | --- | --- | --- | --- |
| O=C(Nc1cc(-c2ccccc2)nn1-c1ccccc1)c1ccccc1F | 6.3 | 7.00 | 7.12 | 6.4 |
| Cc1ccc(C(=O)Nc2cc(-c3ccccc3)nn2-c2ccccc2)cc1 | 10.9 | 7.40 | 7.52 | 9 |
| O=C(Nc1cc(-c2ccccc2)nn1-c1ccccc1)c1ccsc1 | 3.7 | 5.54 | 5.74 | 2.5 |
| Cc1ccccc1C(=O)Nc1cc(-c2ccccc2)nn1-c1ccccc1 | – | – | < 5.00 | 0.9 |
| O=C(Nc1ccc(Cl)cc1CN1C(=O)c2ccccc2C1=O)c1ccccn1 | – | – | 6.61 | 7 |
| O=C(Nc1cc(-c2ccccc2)nn1-c1ccccc1)c1cnccn1 | 4.8 | 6.40 | 6.70 | 4.3 |
| O=C(Nc1cc(-c2ccccc2)nn1-c1ccccc1)c1ccccn1 | 8 | 6.23 | 6.54 | 3.6 |
| O=C(Nc1cc(-c2ccccc2)nn1-c1ccccc1)c1ccc(F)cc1 | 8 | 7.30 | 7.52 | 2.9 |
| O=C(Nc1ccc(Cl)cc1CN1C(=O)c2ccccc2C1=O)c1ccccc1O | – | – | – | 7 |
| O=C(Nc1cc(-c2ccccc2)nn1-c1ccccc1)c1ccccc1O | 0.9 | < 5.00 | < 5.00 | 0.9 |
| O=C(Nc1ccc(Br)cc1CN1C(=O)c2ccccc2C1=O)c1ccccn1 | – | – | 6.13 | 6 |
| Cc1cccc(C(=O)Nc2cc(-c3ccccc3)nn2-c2ccccc2)c1 | 9.4 | 7.00 | 7.05 | 9 |
| O=C(Nc1cc(-c2ccccc2)nn1-c1ccccc1)c1cccs1 | 5.3 | 6.40 | 6.70 | 2.9 |
| O=C(Nc1cc(-c2ccccc2)nn1-c1ccccc1)c1ccccc1 | 5 | 6.52 | 7.40 | 5 |
| O=C(Nc1cc(-c2ccccc2)nn1-c1ccccc1)c1ccccc1Cl | – | – | 5.60 | 3.7 |
| O=C(Nc1cc(-c2ccccc2)nn1-c1ccccc1)c1ccc(Cl)cc1 | 4.9 | 7.00 | 7.70 | 5 |
| O=C(Nc1cc(-c2ccccc2)nn1-c1ccccc1)c1cccc(F)c1 | 7.7 | 7.19 | 7.70 | 2.6 |
| O=C(Nc1cc(-c2ccccc2)nn1-c1ccccc1)c1ccc(C(F)(F)F)cc1 | 6.8 | 7.70 | 7.72 | 5.2 |
| N#Cc1cccc(C(=O)Nc2cc(-c3ccccc3)nn2-c2ccccc2)c1 | 4.3 | – | – | 4 |
| Fc1cccc(/C=N/N=C/c2cccc(F)c2)c1 | – | – | 8.63 | 3 |
| O=C(Nc1cc(-c2ccccc2)nn1-c1ccccc1)c1cccc(Cl)c1 | 3.3 | 6.70 | 7.40 | 5.4 |
| O=C(Nc1cc(-c2ccccc2)nn1-c1ccccc1)c1ccc(F)c(F)c1 | 6.4 | 7.70 | 8.00 | 2.6 |
